Key:
[1] = molecular target: Cytochrome P450 3A4 (Homo sapiens, UniProt P08684); assay: Inhibition of CYP3A4 (unknown origin) using Luciferin-PPXE as substrate at 10 uM preincubated with enzyme and substrate for 5 mins followed by addition of NADPH regeneration system and measured after 60 mins by luminescence method; format: ADME
How it was run: (§1)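 P450-Glo luminescence assays with these substrates: Luciferin-ME (CYP1A2), Luciferin-PPXE (CYP3A4), Luciferin-H (CYP2C9), LuciferinH-EG (CYP2C19), Luciferin-ME-EG (CYP2D6). Compounds run in 1/3 serial dilutions from 10 µM in 0.5% DMSO with enzyme and substrate. After 5 min preincubation, NADPH regeneration reagent added; 60 min at 37 °C, then detection reagent for 30 min. Background subtracted.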

[2] = molecular target: Phosphatidylinositol 4,5-bisphosphate 3-kinase catalytic subunit alpha isoform (Homo sapiens, UniProt P42336); assay: Inhibition of human full length p110alpha (1 to 1068 residues) expressed in baculovirus-infected Sf21 cells by ADP-Hunter Plus assay
Phosphatidylinositol 4,5-bisphosphate 3-kinase catalytic subunit alpha isoform, sequence (P42336 whole entry, the tested form may be a part, canonical isoform): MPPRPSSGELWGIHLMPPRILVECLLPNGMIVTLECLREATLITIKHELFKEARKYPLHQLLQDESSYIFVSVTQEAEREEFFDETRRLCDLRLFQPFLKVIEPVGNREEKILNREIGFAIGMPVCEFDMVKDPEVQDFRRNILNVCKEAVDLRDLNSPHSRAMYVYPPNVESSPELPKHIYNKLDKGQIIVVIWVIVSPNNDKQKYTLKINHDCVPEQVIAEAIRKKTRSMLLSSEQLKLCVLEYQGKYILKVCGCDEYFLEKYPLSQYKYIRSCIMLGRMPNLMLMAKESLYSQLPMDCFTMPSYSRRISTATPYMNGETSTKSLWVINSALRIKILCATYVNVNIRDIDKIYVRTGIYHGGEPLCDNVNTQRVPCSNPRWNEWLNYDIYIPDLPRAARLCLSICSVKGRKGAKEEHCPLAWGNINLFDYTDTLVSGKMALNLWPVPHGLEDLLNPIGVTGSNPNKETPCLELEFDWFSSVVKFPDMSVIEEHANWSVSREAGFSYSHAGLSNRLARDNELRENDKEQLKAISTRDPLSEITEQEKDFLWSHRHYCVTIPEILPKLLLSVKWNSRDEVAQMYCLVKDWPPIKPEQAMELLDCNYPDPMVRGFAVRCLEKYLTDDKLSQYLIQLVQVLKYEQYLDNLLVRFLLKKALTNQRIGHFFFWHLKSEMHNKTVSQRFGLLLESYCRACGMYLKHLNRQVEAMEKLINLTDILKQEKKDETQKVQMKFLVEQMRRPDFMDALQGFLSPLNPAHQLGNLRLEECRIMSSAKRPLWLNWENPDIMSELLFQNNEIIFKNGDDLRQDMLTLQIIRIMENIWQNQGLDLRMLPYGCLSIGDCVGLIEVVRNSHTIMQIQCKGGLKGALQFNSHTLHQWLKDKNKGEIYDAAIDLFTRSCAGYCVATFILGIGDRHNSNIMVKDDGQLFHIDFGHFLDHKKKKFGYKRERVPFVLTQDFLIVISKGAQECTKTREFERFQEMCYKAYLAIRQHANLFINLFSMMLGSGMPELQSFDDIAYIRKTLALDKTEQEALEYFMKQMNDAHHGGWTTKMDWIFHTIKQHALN

[3] = organism: Homo sapiens; assay: Selectivity ratio of Ki for human p110beta/p85alpha to Ki for human p110alpha/p85alpha using PIP2 as substrate in presence of ATP
How it was run: (§2)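 Ki from a PI3-kinase HTRF assay run per manufacturer. Enzyme levels: p110α/p85α and p110δ/p85α 100 pM, p110β/p85α 500 pM, p110γ 4 nM. ATP at 50× KM: 200 μM (α, δ), 250 μM (β), 100 μM (γ). PIP2 10 μM. Activity normalized to no-compound control. Ratio is the isoform Ki over the α Ki.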

[4] = Metabolic stability in human liver microsomes assessed as parent compound remaining in presence of NADPH regenerating system at 0.5 uM measured after 15 mins by LC-MS/MS analysis; format: ADME, Microsome; conditions: read-out: Stabilty
How it was run: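 Human, mouse or rat liver microsomes at 0.5 mg/ml protein with compound at 0.5 µM and NADPH-regenerating system, 37 °C with shaking. Control wells contain 0.1 M potassium phosphate instead of the regenerating system. Reaction stopped with acetonitrile/0.1% formic acid, centrifuged, supernatant analyzed by LC-MS/MS. Result is percent parent compound remaining.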

[5] = molecular target: PI3-kinase p110-alpha/p85-alpha (Homo sapiens, UniProt P42336, E542K); assay: Inhibition of p110alpha E542K mutant/p85alpha (unknown origin) using PIP2:3PS lipid kinase as substrate in presence of ATP measured by ADP-Glo lipid kinase assay; format: protein-complex assay
PI3-kinase p110-alpha/p85-alpha, sequence (P42336 whole entry E542K, looked up): as the sequence (P42336 whole entry, the tested form may be a part, canonical isoform) above, with E542K counted along it
How it was run: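 Lipid kinase assay with PIP2:3PS substrate held at 3.25 µM. Activity normalized to no-compound control for each enzyme and fitted to a variable-slope sigmoidal dose-response curve.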

[6] = molecular target: Phosphatidylinositol 4,5-bisphosphate 3-kinase catalytic subunit gamma isoform (Homo sapiens, UniProt P48736); assay: Inhibition of human p110gamma using PIP2 as substrate in presence of ATP measured by HTRF assay
Phosphatidylinositol 4,5-bisphosphate 3-kinase catalytic subunit gamma isoform, sequence (P48736 whole entry, canonical isoform): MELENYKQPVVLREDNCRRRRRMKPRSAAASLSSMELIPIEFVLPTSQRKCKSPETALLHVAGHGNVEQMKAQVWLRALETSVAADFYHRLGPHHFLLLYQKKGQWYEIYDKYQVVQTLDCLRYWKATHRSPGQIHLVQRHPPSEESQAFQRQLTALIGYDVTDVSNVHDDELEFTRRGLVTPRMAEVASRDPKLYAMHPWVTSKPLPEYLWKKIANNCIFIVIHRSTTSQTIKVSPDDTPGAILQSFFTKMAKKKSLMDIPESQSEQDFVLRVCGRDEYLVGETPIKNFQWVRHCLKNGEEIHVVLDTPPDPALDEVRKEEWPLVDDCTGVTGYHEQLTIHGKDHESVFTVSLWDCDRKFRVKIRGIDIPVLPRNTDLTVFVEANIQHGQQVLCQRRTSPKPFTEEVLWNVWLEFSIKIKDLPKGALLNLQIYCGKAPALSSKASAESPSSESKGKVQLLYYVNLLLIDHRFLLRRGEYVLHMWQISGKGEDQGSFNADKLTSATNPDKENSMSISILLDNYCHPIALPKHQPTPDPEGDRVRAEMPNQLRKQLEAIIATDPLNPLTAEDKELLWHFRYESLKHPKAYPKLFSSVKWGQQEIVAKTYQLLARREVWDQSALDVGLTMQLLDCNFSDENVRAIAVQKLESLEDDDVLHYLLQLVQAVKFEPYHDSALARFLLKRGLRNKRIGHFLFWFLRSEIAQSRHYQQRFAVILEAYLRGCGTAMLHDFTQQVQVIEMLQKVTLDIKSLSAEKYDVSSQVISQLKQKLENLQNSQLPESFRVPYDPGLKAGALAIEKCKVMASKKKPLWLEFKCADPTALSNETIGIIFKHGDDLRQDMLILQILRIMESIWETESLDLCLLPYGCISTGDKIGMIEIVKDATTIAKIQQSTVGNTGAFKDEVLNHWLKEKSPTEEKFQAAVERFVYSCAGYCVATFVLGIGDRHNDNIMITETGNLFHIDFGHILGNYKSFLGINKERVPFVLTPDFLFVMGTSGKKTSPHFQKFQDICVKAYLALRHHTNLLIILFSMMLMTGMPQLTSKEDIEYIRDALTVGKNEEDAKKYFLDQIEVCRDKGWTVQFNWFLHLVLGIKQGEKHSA
How it was run: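 HTRF PI3-kinase assay with PIP2 at 10 µM. Enzyme and ATP levels (ATP at 50× KM): p110α/p85α 100 pM with 200 µM ATP; p110δ/p85α 100 pM with 200 µM ATP; p110β/p85α 500 pM with 250 µM ATP; p110γ 4 nM with 100 µM ATP. Activity normalized to no-compound control, variable-slope sigmoidal fit. Two independent experiments in duplicate.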

[7] = organism: Homo sapiens; assay: Selectivity ratio of Ki for human p110delta/p85alpha to Ki for human p110alpha/p85alpha using PIP2 as substrate in presence of ATP; how it was run: as §2
[8] = molecular target: Cytochrome P450 2D6 (Homo sapiens, UniProt P10635); assay: Inhibition of CYP2D6 (unknown origin) using Luciferin-ME-EG as substrate at 10 uM preincubated with enzyme and substrate for 5 mins followed by addition of NADPH regeneration system and measured after 60 mins by luminescence method; format: ADME; how it was run: as §1
Cytochrome P450 2D6, sequence (P10635 whole entry): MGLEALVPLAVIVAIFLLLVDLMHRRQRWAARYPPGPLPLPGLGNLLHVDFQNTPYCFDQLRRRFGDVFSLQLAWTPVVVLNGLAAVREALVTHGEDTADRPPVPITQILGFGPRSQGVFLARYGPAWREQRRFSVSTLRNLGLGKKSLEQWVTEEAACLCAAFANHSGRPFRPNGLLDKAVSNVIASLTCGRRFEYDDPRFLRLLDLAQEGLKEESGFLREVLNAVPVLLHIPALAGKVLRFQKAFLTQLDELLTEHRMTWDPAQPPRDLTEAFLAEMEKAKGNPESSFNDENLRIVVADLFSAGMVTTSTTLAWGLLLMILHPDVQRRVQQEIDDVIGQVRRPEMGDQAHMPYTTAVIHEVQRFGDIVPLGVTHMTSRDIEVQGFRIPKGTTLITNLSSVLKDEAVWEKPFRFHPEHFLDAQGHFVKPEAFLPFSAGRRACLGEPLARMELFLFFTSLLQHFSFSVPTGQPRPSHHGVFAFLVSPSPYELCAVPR

[9] = Half life in BALB/c mouse at 5 mg/kg, iv measured for 8 hrs; format: ADME, organism-based; conditions: in vivo
How it was run: (§3)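 BALB/c mice dosed I.V. or P.O. at the stated dose; plasma levels followed for 8 h. Parameters from noncompartmental analysis: AUC (h.ng/ml), T1/2 (h), Cl (L/h/Kg), Vd (L/Kg), Cmax (ng/ml), Tmax (h).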

[10] = molecular target: Serine/threonine-protein kinase mTOR (Homo sapiens, UniProt P42345); assay: Inhibition of recombinant human GST tagged mTOR (1360 to 2549 residues) expressed in baculovirus expression system measured by LanthaScreen assay
How it was run: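 mTOR inhibition measured by LanthaScreen assay; IC50 values average two independent experiments.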

[11] = system: HT-29; assay: Growth inhibition of human HT-29 cells harboring mutated p110alpha measured after 72 hrs by Cell titre Glo-luminiscence cell viability assay; format: functional
How it was run: (§4)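 Cells harvested just before confluency and seeded at 4,000 cells/well, then left 24 h before dosing. Serial dilutions from 10 mM DMSO stocks, final DMSO ≤0.5%, each concentration in duplicate.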

[12] = system: MCF7; assay: Growth inhibition of human MCF7 cells harboring mutated p110alpha measured after 72 hrs by Cell titre Glo-luminiscence cell viability assay; format: functional; how it was run: as §4
[13] = AUC(infinity) in BALB/c mouse at 10 mg/kg, po measured for 8 hrs; format: ADME, organism-based; design: route oral, time 8 hrs, dose 10 mg/kg; conditions: in vivo; how it was run: as §3
[14] = Plasma concentration in BALB/c mouse at 10 mg/kg, po measured for 8 hrs; format: ADME, organism-based
How it was run: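 Dosing in BALB-C mice intravenously or orally, with plasma sampled over 8 h. Parameters (AUC, T1/2, Cl, Vd, Cmax, Tmax) come from a noncompartmental model. Units: AUC h.ng/ml, Vd L/Kg, Cmax ng/ml, Tmax h.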

[15] = organism: Homo sapiens; assay: Selectivity ratio of IC50 for recombinant human GST tagged mTOR (1360 to 2549 residues) expressed in baculovirus expression system to IC50 for human full length p110alpha (1 to 1068 residues) expressed in baculovirus-infected Sf21 cells
How it was run: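 mTOR activity measured by LanthaScreen assay. PI3K-α activity measured by ADP Hunter Plus (ADP accumulation, fluorescence ex 544/em 580 nm), normalized to no-compound control and fitted to a sigmoid dose-response curve. IC50s are the average of two independent experiments. Ratio is mTOR IC50 over PI3K-α IC50.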

[16] = Clearance in BALB/c mouse at 5 mg/kg, iv measured for 8 hrs; format: ADME, organism-based; conditions: in vivo; how it was run: as §3

Cytochrome P450 3A4, sequence (P08684 whole entry): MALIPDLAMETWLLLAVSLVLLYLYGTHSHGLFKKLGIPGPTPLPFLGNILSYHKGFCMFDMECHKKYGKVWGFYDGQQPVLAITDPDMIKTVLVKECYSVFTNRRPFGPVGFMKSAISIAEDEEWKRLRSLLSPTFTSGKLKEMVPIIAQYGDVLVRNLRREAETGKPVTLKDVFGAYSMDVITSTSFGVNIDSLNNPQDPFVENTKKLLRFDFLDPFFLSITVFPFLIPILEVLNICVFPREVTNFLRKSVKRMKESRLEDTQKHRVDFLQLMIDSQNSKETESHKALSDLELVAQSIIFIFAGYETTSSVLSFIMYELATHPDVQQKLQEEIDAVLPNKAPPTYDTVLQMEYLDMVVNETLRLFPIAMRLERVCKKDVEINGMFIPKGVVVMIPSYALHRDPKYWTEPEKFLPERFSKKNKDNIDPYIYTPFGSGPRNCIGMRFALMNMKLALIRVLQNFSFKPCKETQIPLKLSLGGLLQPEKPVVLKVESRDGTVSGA

IC50 [1]: > 30000 nM | IC50 [2]: 0.8 nM | Selectivity ratio [3]: 6 | remaining at 0.25 h, 0.5 µM [4]: 100% | Ki [5]: 0.27 nM | Ki [6]: 0.98 nM | Selectivity ratio [7]: 0.4 | IC50 [8]: > 30000 nM | half-life [9]: 2.59 h | IC50 [10]: 3.3 nM | GI50 [11]: 8.2 nM | GI50 [12]: 7 nM | AUC(0-inf) [13]: 4480 ng·h/mL | concentration at 8 h [14]: 202 ng/mL | clearance [16]: 31.5 mL/min/kg
SMILES: COc1ncc2cc1NS(=O)(=O)c1cccc(c1)C(=O)NCc1cncc(c1)-c1cnc3ccc-2cn13
Ratio IC50 [15]: 4.1
